In ChEMBL document CHEMBL1139851, “Synthesis and SAR of [1,2,4]triazolo[1,5-a]pyrimidines, a class of anticancer agents with a unique mechanism of tubulin inhibition” (J Med Chem, 2007):
The source made the active and inactive calls. The calls are words filed in the database; no cut-off is given here.

Columns and labels:
COLO 205 = assay: Cytotoxicity against COLO205 cells; format: cell-based; conditions: Homo sapiens
In short: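 MTS cytotoxicity assay in COLO 205 cells. Trypsinized cells were plated at 1000/well and preincubated about 24 h at 37 °C in 5% CO2. Compounds were added as nine serial 2-fold DMSO dilutions, final top concentration typically 5 µM, and cells were cultured 3 days. Absorbance was normalized to a time-0 plate. IC50 was read from a 10-concentration dose-response curve run in triplicate.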

[1] = Antiproliferative activity against KB8.5 cells expressing MDR1; format: functional, cell-based; conditions: Homo sapiens
In short: (§1)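 KB, KB 8.5 and KB V1 lines differ in P-gp (MDR1) level. Growth-inhibition IC50 was taken from a dose-response curve at 10 concentrations in duplicate.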

HeLa [2] = assay: Induction of apoptosis in HeLa cells assessed as effect on sub-G1 population; format: functional, cell-based; conditions: Homo sapiens
KB [3] = assay: Ratio of IC50 for KB8.5 cells to IC50 for KB cells; format: functional, Homo sapiens
In short: (§2)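 Resistance ratio is IC50 on KB 8.5 or KB V1 cells divided by IC50 on parental KB cells, each from 10-concentration duplicate dose-response curves.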

[4] = Ratio of IC50 for KBV1 cells to IC50 for KB cells; format: functional, Homo sapiens; in short: as §2
KB [5] = assay: Antiproliferative activity against KB cells expressing MDR1; format: functional, cell-based; conditions: Homo sapiens; in short: as §1
U-87MG ATCC [6] = assay: Antitumor activity against U87-MG cells xenografted in orally dosed athymic nu/nu mouse; format: functional, organism-based; conditions: Homo sapiens
In short: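 U87-MG flank xenografts (1 × 10⁶ cells, subcutaneous) were grown in female athymic nu/nu mice and staged at 80-120 mg. Compound was given by oral gavage on days 0 and 7 after staging. Controls received Klucel vehicle […], with nine animals per group. Tumor volume was (length × width²)/2, tested by one-sided Student's t-test.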

U-87MG ATCC [7] = assay: Antitumor activity against U87-MG cells xenografted in iv dosed athymic nu/nu mouse; format: functional, organism-based; conditions: Homo sapiens
In short: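 Female athymic nu/nu mice received 1 × 10⁶ U87-MG cells subcutaneously in the flank. Once tumors reached 80-120 mg they were randomized into groups of 5-10. Compound was given iv in Klucel or 0.9% saline; controls got vehicle alone. Tumor volume was (length × width²)/2, compared with vehicle by one-sided Student's t-test, p ≤ 0.05.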

[8] = Antiproliferative activity against KBV1 cells expressing MDR1; format: functional, cell-based; conditions: Homo sapiens, KB-V1; in short: as §1
Tubulin (Homo sapiens) [9] = target: T1, Tubulin (Homo sapiens) (UniProt P68371+Q9H4B7+P0DPH7+P68366+Q13509+Q71U36+P04350+Q3ZCM7+P07437+P68363+Q9BQE3+Q6PEY2+Q13885+Q9BVA1+Q9BUF5); assay: Induction of MAP-rich tubulin polymerization at 2.7 uM; format: protein-complex assay
Tubulin (Homo sapiens) [10] = target: T1, Tubulin (Homo sapiens); assay: Displacement of [3H]colchicine from tubulin; format: protein-complex assay
A549 = assay: Antitumor activity against A549 cells xenografted in athymic nu/nu mouse after iv administration; format: functional, organism-based
In short: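 Female athymic nu/nu mice were implanted subcutaneously in the flank with 1 × 10⁷ A549 cells. Animals were staged at about 300 (mm³/mg), then randomized into groups of 5-10. Dosing was iv on days 0, 7, 14 and 21, in Klucel or 0.9% saline; controls got vehicle. Tumor volume was (length × width²)/2. Analysis used a one-sided Student's t-test, p ≤ 0.05.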

Homo sapiens = species: Homo sapiens; assay: Displacement of [3H]paclitaxel from microtubules
[11] = Volume of distribution in rat; format: ADME, organism-based; conditions: in vivo, read-out: Vdss
Tubulin (Homo sapiens) [12] = target: T1, Tubulin (Homo sapiens); assay: Induction of tubulin polymerization in absence of GTP; format: protein-complex assay
[13] = Solubility in water at pH 5.48; format: physicochemical
[14] = Metabolic stability in mouse liver microsomes; format: ADME, Microsome
[15] = Clearance in rat; format: ADME, organism-based; conditions: in vivo
[16] = Solubility in water at pH 6.74; format: physicochemical
[17] = Half life in rat; format: ADME, organism-based; conditions: in vivo
HeLa [18] = assay: Mitotic block in HeLa cells assessed as increase in G2/M peak by flow cytometry at >35 nM; format: functional, cell-based; conditions: Homo sapiens
Tubulin (Homo sapiens) [19] = target: T1, Tubulin (Homo sapiens); assay: Displacement of [3H]vinblastine from tubulin; format: protein-complex assay
HeLa [20] = assay: Induction of apoptosis in HeLa cells assessed as increase in sub-G1 population at 35 nM; format: functional, cell-based; conditions: Homo sapiens
[21] = Metabolic stability in rat liver microsomes; format: ADME, Microsome
[22] = Oral bioavailability in rat; format: ADME, organism-based; conditions: in vivo
HeLa [23] = assay: Induction of apoptosis in HeLa cells assessed as increase in sub-G1 population at 1 uM; format: functional, cell-based; conditions: Homo sapiens

CCN(C)CCCOc1cc(F)c(-c2c(Cl)nc3ncnn3c2N[C@@H](C)C(F)(F)F)c(F)c1
IC50 (COLO 205): 48 nM

C[C@H](Nc1c(-c2c(F)cc(CCCCN(C)C)cc2F)c(Cl)nc2ncnn12)C(F)(F)F
IC50 (COLO 205): 665 nM

CC[C@]1(O)C[C@H]2CN(CCc3c([nH]c4ccccc34)[C@@](C(=O)OC)(c3cc4c(cc3OC)N(C=O)[C@H]3[C@@](O)(C(=O)OC)[C@H](OC(C)=O)[C@]5(CC)C=CCN6CC[C@]43[C@@H]65)C2)C1 [VINCRISTINE]
IC50 [1]: 58 nM | Activity (HeLa [2]): inactive | Ratio IC50 (KB [3]): 26

C[C@H](Nc1c(-c2ccc(F)cc2F)c(Cl)nc2ncnn12)C(F)(F)F
IC50 (COLO 205): 953 nM

C[C@@H](Nc1c(-c2c(F)cc(F)cc2F)c(Cl)nc2ncnn12)C(F)(F)F
IC50 (COLO 205): 705 nM

C[C@H](Nc1c(-c2c(F)ccc(OCCCCN(C)C)c2F)c(Cl)nc2ncnn12)C(F)(F)F
IC50 (COLO 205): 433 nM

C[C@H](Nc1c(-c2c(F)cc(OCCN3CCOCC3)cc2F)c(Cl)nc2ncnn12)C(F)(F)F
IC50 (COLO 205): 245 nM

C[C@H](Nc1c(-c2c(F)cc(N(C)CCCN(C)C)cc2F)c(Cl)nc2ncnn12)C(F)(F)F
IC50 (COLO 205): 1670 nM

COc1cc2c(c(OC)c1OC)-c1ccc(OC)c(=O)cc1[C@@H](NC(C)=O)CC2
Activity (HeLa [2]): inactive

C[C@H](Nc1c(-c2c(F)cc(SCCCN(C)C)cc2F)c(Cl)nc2ncnn12)C(F)(F)F
IC50 (COLO 205): 192 nM

CN(C)CCCOc1cc(F)c(-c2c(Cl)nc3ncnn3c2NCC(F)(F)F)c(F)c1.Cl
Ratio IC50 [4]: 14 | IC50 (COLO 205): 53 nM | IC50 [1]: 38 nM | IC50 (KB [5]): 18.7 nM | Activity (U-87MG ATCC [6]): Active | Ratio IC50 (KB [3]): 2 | Activity (U-87MG ATCC [7]): Active | IC50 [8]: 263 nM

C[C@H](Nc1c(-c2c(F)ccc(OCCN(C)C)c2F)c(Cl)nc2ncnn12)C(F)(F)F
IC50 (COLO 205): 1570 nM

C[C@H](Nc1c(-c2c(F)cc(OCCCN3CCOCC3)cc2F)c(Cl)nc2ncnn12)C(F)(F)F
IC50 (COLO 205): 51 nM | Activity (U-87MG ATCC [6]): Active | Activity (U-87MG ATCC [7]): Active

CNCCCOc1cc(F)c(-c2c(Cl)nc3ncnn3c2N[C@@H](C)C(F)(F)F)c(F)c1.Cl
Ratio IC50 [4]: 41.5 | Activity (Tubulin (Homo sapiens) [9]): Active | Activity (Tubulin (Homo sapiens) [10]): inactive | IC50 (COLO 205): 31 nM | Tumour inhibition (A549): Active | Activity (Homo sapiens): inactive | Vd [11]: 14 L/kg | IC50 [1]: 67 nM | Activity (Tubulin (Homo sapiens) [12]): Active | solubility [13]: 7990 µg/mL | IC50 (KB [5]): 23 nM | half-life [14]: 7.22 h | clearance [15]: 14 mL/min/kg | solubility [16]: 890 µg/mL | Activity (U-87MG ATCC [6]): Active | half-life [17]: 13 h | Activity (HeLa [18]): Active | Ratio IC50 (KB [3]): 2.9 | Activity (Tubulin (Homo sapiens) [19]): Active | Activity (U-87MG ATCC [7]): Active | Activity (HeLa [20]): Active | half-life [21]: 1.47 h | bioavailability [22]: 61% | IC50 [8]: 953 nM

C[C@H](Nc1c(-c2c(F)cc(OCCCN)cc2F)c(Cl)nc2ncnn12)C(F)(F)F
IC50 (COLO 205): 452 nM

C[C@H](Nc1c(-c2c(F)cc(OCCCN3CCCC3)cc2F)c(Cl)nc2ncnn12)C(F)(F)F
IC50 (COLO 205): 44 nM | Activity (U-87MG ATCC [6]): Active | Activity (U-87MG ATCC [7]): Active

CCCCOc1cc(F)c(-c2c(Cl)nc3ncnn3c2N[C@@H](C)C(F)(F)F)c(F)c1
IC50 (COLO 205): 1900 nM

C[C@H](Nc1c(-c2c(F)cc(OCCCN3CCC3)cc2F)c(Cl)nc2ncnn12)C(F)(F)F
IC50 (COLO 205): 326 nM

C[C@H](Nc1c(-c2c(F)cc(OCCCO)cc2F)c(Cl)nc2ncnn12)C(F)(F)F
IC50 (COLO 205): 67 nM

C[C@H](Nc1c(-c2c(F)cc(F)cc2F)c(Br)nc2ncnn12)C(F)(F)F
IC50 (COLO 205): 232 nM

C[C@H](Nc1c(-c2c(F)cc(OCCN(C)C)cc2F)c(Cl)nc2ncnn12)C(F)(F)F
IC50 (COLO 205): 581 nM

Fc1cc(F)c(-c2c(Cl)nc3ncnn3c2NCC(F)(F)F)c(F)c1
IC50 (COLO 205): 372 nM

C[C@H](Nc1c(-c2c(F)ccc(OCCCN(C)C)c2F)c(Cl)nc2ncnn12)C(F)(F)F
IC50 (COLO 205): 785 nM

C[C@H](Nc1c(-c2c(F)cc(F)cc2F)c(Cl)nc2ncnn12)C(F)(F)F
IC50 (COLO 205): 267 nM

C[C@H](Nc1c(-c2c(F)cc(OCCCCN(C)C)cc2F)c(Cl)nc2ncnn12)C(F)(F)F
IC50 (COLO 205): 276 nM

C[C@H](Nc1c(-c2c(F)ccc(F)c2F)c(Cl)nc2ncnn12)C(F)(F)F
IC50 (COLO 205): 183 nM

C[C@H](Nc1c(-c2c(F)cc(OCCO)cc2F)c(Cl)nc2ncnn12)C(F)(F)F
IC50 (COLO 205): 422 nM

C[C@H](Nc1c(-c2c(F)cc(OCCCN3CCCCC3)cc2F)c(Cl)nc2ncnn12)C(F)(F)F
IC50 (COLO 205): 113 nM

CC(=O)O[C@@]12CO[C@@H]1C[C@H](O)[C@@]1(C)C(=O)[C@H](O)C3=C(C)[C@@H](OC(=O)[C@H](O)[C@@H](NC(=O)OC(C)(C)C)c4ccccc4)C[C@@](O)([C@@H](OC(=O)c4ccccc4)[C@H]21)C3(C)C
Activity (HeLa [23]): Active

C[C@H](Nc1c(-c2c(F)cc(OCCCCCO)cc2F)c(Cl)nc2ncnn12)C(F)(F)F
IC50 (COLO 205): 214 nM

C[C@H](Nc1c(-c2ccc(OCCCN(C)C)cc2F)c(Cl)nc2ncnn12)C(F)(F)F
IC50 (COLO 205): 262 nM

CCOCCCOc1cc(F)c(-c2c(Cl)nc3ncnn3c2N[C@@H](C)C(F)(F)F)c(F)c1
IC50 (COLO 205): 269 nM

C[C@H](Nc1c(-c2c(F)cc(OCCCN(C)C)cc2F)c(Br)nc2ncnn12)C(F)(F)F
IC50 (COLO 205): 96 nM

C[C@H](Nc1c(-c2c(F)cc(OCCCCO)cc2F)c(Cl)nc2ncnn12)C(F)(F)F
Ratio IC50 [4]: 1.6 | IC50 (COLO 205): 151 nM | IC50 [1]: 70 nM | IC50 (KB [5]): 42 nM | Ratio IC50 (KB [3]): 1.6 | IC50 [8]: 67 nM

C[C@H](Nc1c(-c2c(F)cc(OCCCN(C)C)cc2F)c(Cl)nc2ncnn12)C(F)(F)F.Cl
Ratio IC50 [4]: 6.1 | IC50 (COLO 205): 56 nM | IC50 [1]: 33 nM | IC50 (KB [5]): 18.7 nM | Activity (U-87MG ATCC [6]): Active | Ratio IC50 (KB [3]): 1.8 | Activity (U-87MG ATCC [7]): Active | IC50 [8]: 114 nM

C[C@H](Nc1c(-c2c(F)cc(NCCCN(C)C)cc2F)c(Cl)nc2ncnn12)C(F)(F)F
IC50 (COLO 205): 719 nM
